Experimental data: ChEMBL document CHEMBL1152173, “Synthesis and in vitro evaluation of the antifungal activities of dihydropyrimidinones” (2008)
In brackets after ≈: the same amount, converted by molar mass. Activity calls are given as the source filed them. No cut-off for these calls is given here.

Legend:
Assay type in all cases: functional
[1] = tested on: Aspergillus niger; assay: Antifungal activity against Aspergillus niger assessed as radial growth at 0.5% after 72 hrs by poison food technique of Flack relative to control
[2] = tested on: Trichoderma hamatum; assay: Antifungal activity against Trichoderma hamatum assessed as radial growth at 7% after 72 hrs by poison food technique of Flack
Procedure, shortened: (§1)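 Poisoned-food method: acetone stock mixed into molten sterilized potato dextrose agar to final 0.5, 1, 3, 5 or 7%, poured into 90 mm plates. Plates were inoculated with a 9 mm mycelial disc from a 4-day-old pure culture and incubated at 25 ± 1 °C. Colony diameter (mm) was read every 24 h; mean of three replicates.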

[3] = tested on: Trichoderma koningii; assay: Antifungal activity against Trichoderma koningii assessed as radial growth at 5% after 48 hrs by poison food technique of Flack; procedure, shortened: as §1
[4] = tested on: Trichoderma koningii; assay: Antifungal activity against Trichoderma koningii assessed as radial growth at 0.5% after 72 hrs by poison food technique of Flack relative to control
Procedure, shortened: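 Acetone stock added to molten sterilized PDA to final 0.5–7%, plated in 90 mm dishes with compound-free plates as control. Each plate was inoculated with a 9 mm disc from a 4-day-old culture, incubated at 25 ± 1 °C, and colony diameter measured at 24 h intervals. % inhibition = (control − treatment)/control × 100; three replicates averaged.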

[5] = tested on: Aspergillus niger; assay: Antifungal activity against Aspergillus niger assessed as radial growth at 7% after 72 hrs by poison food technique of Flack relative to control
[6] = tested on: Aspergillus niger; assay: Antifungal activity against Aspergillus niger assessed as radial growth at 7% after 24 hrs by poison food technique of Flack
Procedure, shortened: (§2)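 Poisoned-food assay on potato dextrose agar. Compound stock in acetone was added to molten sterilized PDA to a final 0.5, 1, 3, 5 or 7%, then 20 mL was poured per 90 mm plate. Each plate was inoculated with a 9 mm mycelial disc from a 4-day-old pure culture and incubated at 25 ± 1 °C. Colony diameter (mm) was read every 24 h; mean of three replicates.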

[7] = tested on: Trichoderma koningii; assay: Antifungal activity against Trichoderma koningii
[8] = tested on: Trichoderma koningii; assay: Antifungal activity against Trichoderma koningii assessed as radial growth at 7% after 48 hrs by poison food technique of Flack; procedure, shortened: as §1
[9] = tested on: Aspergillus niger; assay: Antifungal activity against Aspergillus niger assessed as radial growth at 7% after 24 hrs by poison food technique of Flack relative to control
[10] = tested on: Aspergillus niger; assay: Growth promotion of Aspergillus niger assessed as radial growth at 1% after 72 hrs by poison food technique of Flack relative to control
Procedure, shortened: (§3)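 Growth increase in poisoned PDA plates (acetone stock, final 0.5 or 1%) against untreated control plates. Inoculum was a 9 mm mycelial disc from a 4-day-old culture, incubated at 25 ± 1 °C, with colony diameter read every 24 h. Where treated growth exceeded control, percentage increase over control was recorded; average of three replicates.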

[11] = tested on: Trichoderma koningii; assay: Antifungal activity against Trichoderma koningii assessed as radial growth at 3% after 24 hrs by poison food technique of Flack; procedure, shortened: as §1
[12] = tested on: Trichoderma koningii; assay: Antifungal activity against Trichoderma koningii assessed as radial growth at 7% after 24 hrs by poison food technique of Flack; procedure, shortened: as §1
[13] = tested on: Trichoderma hamatum; assay: Antifungal activity against Trichoderma hamatum assessed as radial growth at 5% after 24 hrs by poison food technique of Flack; procedure, shortened: as §1
[14] = tested on: Aspergillus niger; assay: Growth promotion of Aspergillus niger assessed as radial growth at 0.5% after 24 hrs by poison food technique of Flack relative to control; procedure, shortened: as §3
[15] = tested on: Aspergillus niger; assay: Growth promotion of Aspergillus niger assessed as radial growth at 0.5% after 48 hrs by poison food technique of Flack relative to control; procedure, shortened: as §3
[16] = tested on: Aspergillus niger; assay: Growth promotion of Aspergillus niger assessed as radial growth at 0.5% after 72 hrs by poison food technique of Flack relative to control; procedure, shortened: as §3
[17] = tested on: Aspergillus niger; assay: Growth promotion of Aspergillus niger assessed as radial growth at 1% after 48 hrs by poison food technique of Flack relative to control; procedure, shortened: as §3
[18] = tested on: Trichoderma koningii; assay: Antifungal activity against Trichoderma koningii assessed as radial growth at 5% after 24 hrs by poison food technique of Flack; procedure, shortened: as §1
[19] = tested on: Trichoderma hamatum; assay: Antifungal activity against Trichoderma hamatum assessed as radial growth at 7% after 48 hrs by poison food technique of Flack; procedure, shortened: as §1
[20] = tested on: Trichoderma hamatum; assay: Growth promotion of Trichoderma hamatum assessed as radial growth at 0.5% after 24 hrs by poison food technique of Flack relative to control; procedure, shortened: as §3
[21] = tested on: Trichoderma koningii; assay: Growth promotion of Trichoderma koningii assessed as radial growth at 0.5% after 24 hrs by poison food technique of Flack relative to control
[22] = tested on: Trichoderma koningii; assay: Growth promotion of Trichoderma koningii assessed as radial growth at 0.5% after 48 hrs by poison food technique of Flack relative to control
[23] = tested on: Aspergillus niger; assay: Growth promotion of Aspergillus niger assessed as radial growth at 1% after 24 hrs by poison food technique of Flack relative to control; procedure, shortened: as §3
[24] = tested on: Trichoderma hamatum; assay: Growth promotion of Trichoderma hamatum assessed as radial growth at 0.5% after 72 hrs by poison food technique of Flack relative to control
[25] = tested on: Trichoderma hamatum; assay: Growth promotion of Trichoderma hamatum assessed as radial growth at 0.5% after 48 hrs by poison food technique of Flack relative to control
[26] = tested on: Aspergillus niger; assay: Antifungal activity against Aspergillus niger assessed as radial growth at 7% after 48 hrs by poison food technique of Flack; procedure, shortened: as §2
[27] = tested on: Trichoderma koningii; assay: Growth promotion of Trichoderma koningii assessed as radial growth at 0.5% after 72 hrs by poison food technique of Flack relative to control
[28] = tested on: Trichoderma koningii; assay: Growth promotion of Trichoderma koningii assessed as radial growth at 1% after 24 hrs by poison food technique of Flack relative to control
[29] = tested on: Trichoderma koningii; assay: Growth promotion of Trichoderma koningii assessed as radial growth at 1% after 48 hrs by poison food technique of Flack relative to control
[30] = tested on: Aspergillus niger; assay: Antifungal activity against Aspergillus niger assessed as radial growth at 5% after 24 hrs by poison food technique of Flack; procedure, shortened: as §2
[31] = tested on: Aspergillus niger; assay: Antifungal activity against Aspergillus niger assessed as radial growth at 7% after 72 hrs by poison food technique of Flack; procedure, shortened: as §2
[32] = tested on: Trichoderma koningii; assay: Growth promotion of Trichoderma koningii assessed as radial growth at 1% after 72 hrs by poison food technique of Flack relative to control
[33] = tested on: Trichoderma hamatum; assay: Antifungal activity against Trichoderma hamatum assessed as radial growth at 5% after 48 hrs by poison food technique of Flack; procedure, shortened: as §1
[34] = tested on: Aspergillus niger; assay: Antifungal activity against Aspergillus niger assessed as radial growth at 5% after 48 hrs by poison food technique of Flack; procedure, shortened: as §2
[35] = tested on: Aspergillus niger; assay: Antifungal activity against Aspergillus niger assessed as radial growth at 3% after 24 hrs by poison food technique of Flack; procedure, shortened: as §2
[36] = tested on: Trichoderma hamatum; assay: Growth promotion of Trichoderma hamatum assessed as radial growth at 1% after 24 hrs by poison food technique of Flack relative to control
[37] = tested on: Trichoderma hamatum; assay: Growth promotion of Trichoderma hamatum assessed as radial growth at 1% after 48 hrs by poison food technique of Flack relative to control

SMILES	MIC [7] [µg/mL]	inhibition (INH) [1] [%]	inhibition (INH) [4] [%]	inhibition (INH) [5] [%]	Activity [6]	inhibition (INH) [9] [%]	Activity [10] [%]	Activity [12]	Activity [13]	Activity [14] [%]	Activity [15] [%]	Activity [16] [%]	Activity [17] [%]	Activity [18]	Activity [19]	Activity [21] [%]	Activity [22] [%]	Activity [26]	Activity [27] [%]	Activity [29] [%]	further results
CCOC(=O)C1=C(C)NC(=O)NC1c1ccccc1 (stereo not drawn)	0.025 (≈ 0.096 µM)	0	1.59	76.7	Active	100	7.76	Active	Active	19.44	64.39	27.63	13.37	Active	Active						Activity [2]: Active; Activity [3]: Active; Activity [8]: Active; Activity [11]: Active
CCOC(=O)C1=C(C)NC(=S)NC1c1ccc(N(C)C)cc1 (stereo not drawn)	0.025 (≈ 0.0783 µM)	0	0	100	Active	100	92.07	Active	Active	60	103.2	100	86.6		Active	15.38	18.75	Active	2.7	18.21	Activity [30]: Active; Activity [31]: Active; Activity [32]: 1.35%; Activity [33]: Active; Activity [34]: Active
CCOC(=O)C1=C(C)NC(=O)NC1c1ccc(N(C)C)cc1 (stereo not drawn)	0.025 (≈ 0.0824 µM)	35.69	45.53	100	Active	100		Active						Active				Active			Activity [20]: 8.97%; Activity [35]: Active; Activity [30]: Active; Activity [31]: Active; Activity [25]: 3.3%; Activity [36]: 3.15%; Activity [37]: 1.5%

Further lines, with some results ahead:

MIC [7] [µg/mL]	SMILES	inhibition (INH) [1] [%]	inhibition (INH) [4] [%]	inhibition (INH) [5] [%]	Activity [6]	inhibition (INH) [9] [%]	Activity [10] [%]	Activity [12]	Activity [13]	Activity [14] [%]	Activity [15] [%]	Activity [16] [%]	Activity [17] [%]	Activity [18]	Activity [19]	Activity [21] [%]	Activity [22] [%]	Activity [26]	Activity [27] [%]	Activity [29] [%]	further results
0.025 (≈ 0.0905 µM)	CCOC(=O)C1=C(C)NC(=O)NC1c1ccccc1O (stereo not drawn)	33.35	0	92.85	Active	100		Active		3.2					Active	6.49	11.97	Active	6.37		Activity [20]: 5.68%; Activity [8]: Active; Activity [23]: 7.4%; Activity [24]: 4.07%; Activity [25]: 19.53%; Activity [28]: 5.79%
0.025 (≈ 0.0855 µM)	CCOC(=O)C1=C(C)NC(=S)NC1c1ccccc1O (stereo not drawn)	0	0	36.14		62.46	104.34	Active	Active	90.09	129.68	93.61	94.34	Active	Active	19.71	53.12		1.25	113.53	Activity [24]: 0.42%; Activity [33]: Active
0.025 (≈ 0.0905 µM)	CCOC(=O)C1=C(C)NC(=S)NC1c1ccccc1 (stereo not drawn)	0	0	100	Active	100	75.75			133	96.9	106.06	50		Active	36.06	16.26	Active	2.97	3.92	Activity [31]: Active; Activity [32]: 2.97%; Activity [28]: 26.94%
